Assay outcomes deposited in PubChem BioAssay by several laboratories.
A selection: hits, their analogues and other compounds. The true share with any hit is near 2.4%.
MC4R barr agon – activates human MC4R beta-arrestin recruitment; P32245; U2OS MC4R beta-arrestin complementation, luminescence; percent of melanotan II response, DMSO zero; activation, % at 8.9 µM; 360,000 tested, 0.98% active; AID 540308;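 active = activation above a per-plate cutoff, the mean activation of sample wells on that plate plus 3 SD, cut at about 8% in these data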
Target sequence (P32245 whole entry, looked up): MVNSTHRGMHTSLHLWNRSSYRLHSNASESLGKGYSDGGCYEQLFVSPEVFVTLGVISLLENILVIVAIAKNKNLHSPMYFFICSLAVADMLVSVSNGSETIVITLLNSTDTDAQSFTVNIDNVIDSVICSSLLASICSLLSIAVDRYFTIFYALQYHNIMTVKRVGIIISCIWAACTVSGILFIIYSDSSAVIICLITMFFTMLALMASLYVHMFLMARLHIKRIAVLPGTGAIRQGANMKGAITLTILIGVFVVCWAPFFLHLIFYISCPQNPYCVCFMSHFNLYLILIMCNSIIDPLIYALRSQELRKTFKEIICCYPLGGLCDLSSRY
H9c2 TAG inh – triacylglycerol accumulation inhibition | H9c2 cells, Nile Red lipid (TAG) fluorescence; cells loaded with 200 µM oleic acid | inhibition, % at 12.5 µM | 230,000 tested, 0.66% active | AID 651582;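 active = pattern-corrected inhibition of lipid staining of at least 50% with the nuclear-stain viability signal not falling by more than 50%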
MC4R antag cAMP – blocks human MC4R cAMP signaling; P32245; MC4R-expressing cells, MTII-stimulated cAMP, LANCE TR-FRET; inhibition, % at 6.5 µM; 360,000 tested, 0.48% active;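 active = inhibition above its plate's cutoff, the mean of tested wells on that plate plus 3 SD, cut at about 29% in these data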
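Assay system: human MC4R-expressing U2OS cells; reagent: Melanotan II stimulation of cells; dosing: 6.5 µM single dose; timing: compound 30 min, challenge 1 h, detection 1 h; signal: TR-FRET cAMP assay; replicates: one well per compound, no replicates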
aDG glyco up – increases alpha dystroglycan glycosylation. AID 624168. Pro5-aDG cells, alpha-DG glycosylation AlphaScreen (IIH6); 0% Pro5, 100% B10-LARGE cell signal. activation, % at 10 µM. 360,000 tested, 0.22% active;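 active = activation of at least 8% versus controls, or a plate z-score of at least 8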;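 note: Pro5 are CHO cells carrying HIG-tagged alpha-DG that lacks glycosylation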
NTR1 ag – agonists of human neurotensin receptor NTR1; activation, % at 20 µM; NTR1-U2OS beta-arrestin-GFP spot imaging, agonist mode; P30989; 330,000 tested, 0.17% active;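 active = activation at or above 40% of the spot to cytoplasm intensity ratio, with at least 20 cells analyzed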
Target sequence (P30989 whole entry, looked up): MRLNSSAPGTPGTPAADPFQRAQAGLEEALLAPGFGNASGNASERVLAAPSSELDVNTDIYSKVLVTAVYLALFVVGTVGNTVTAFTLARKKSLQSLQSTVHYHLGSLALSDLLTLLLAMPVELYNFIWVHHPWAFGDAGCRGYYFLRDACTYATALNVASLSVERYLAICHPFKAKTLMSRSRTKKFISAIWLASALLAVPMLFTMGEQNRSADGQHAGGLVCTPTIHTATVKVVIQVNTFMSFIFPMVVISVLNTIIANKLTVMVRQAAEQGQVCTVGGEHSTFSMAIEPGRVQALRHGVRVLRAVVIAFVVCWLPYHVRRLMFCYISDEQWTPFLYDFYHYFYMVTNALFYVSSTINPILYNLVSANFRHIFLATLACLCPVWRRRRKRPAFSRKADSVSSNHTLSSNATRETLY
TbMetRS inhib – blocks T. brucei methionyl-tRNA synthetase activity. purified T. brucei MetRS, ATP depletion, Kinase-Glo luminescence. inhibition, % at 11.9 µM. 360,000 tested, 0.4% active;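 active = inhibition above a per-plate cutoff of the control wells' mean inhibition plus 3 SD, cut at about 5.5% in these data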
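Material: T. brucei methionyl-tRNA synthetase, purified; reagent: substrates ATP, L-methionine and bulk Escherichia coli tRNA; dosing: 11.9 µM single point; timing: 15 min plus 2 h at 25 °C; detection: luminescence of leftover ATP; evaluation: % inhibition; control set: DMSO-only wells as low control; replicates: singlicate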
Large screens that a line does not name were inactive.

CCn1cc(SCC(=O)NCc2ccc3c(c2)OCO3)c2ccccc21	none
Cc1cc(NC(=O)CSc2nc3ccccc3c(=O)n2Cc2ccccc2)no1	MC4R barr agon 8.5
Cc1c(Cl)cccc1NC(=O)CNC(=O)c1cn(-c2ccccc2)nc1-c1cccnc1	TbMetRS inhib 30.7
CC1(C(=O)NS(=O)(=O)c2cccc(C#N)c2)CCN1C(=O)C1(c2ccccc2)CC1 (centres undefined)	none (no result: NTR1 ag)
Cc1cc(S(=O)(=O)Nc2c(NC3CCCCC3)c3ccccc3oc2=O)ccc1F	MC4R barr agon 8.4 (no result: H9c2 TAG inh)
O=C(c1cc2c(c(-c3cccc(-c4ccncc4)c3)n1)[C@@H](CCO)N(C(=O)c1ccc3c(c1)OCO3)C2)N1CCOCC1	none (no result: MC4R barr agon, H9c2 TAG inh, MC4R antag cAMP, NTR1 ag)
COc1cc(/C=C2\CCC/C(=C\c3ccc(O)c(OC)c3)C2=O)ccc1O	MC4R barr agon 29.8, NTR1 ag 56.4 (no result: H9c2 TAG inh)
CC(C)c1nc(C(=O)N2CCc3c([nH]c4ccccc34)C2c2ccccn2)cs1 (centres undefined)	MC4R barr agon 9.0 (no result: H9c2 TAG inh)
COc1ccc(Cc2nnc(SCC(=O)Nc3ccc(C)cc3)n(N)c2=O)cc1	H9c2 TAG inh 58.9
COc1ccc2occ(C(=O)c3coc4ccc(O)c(CN(C)C)c34)c2c1	aDG glyco up 9.1 (no result: H9c2 TAG inh)
COC(=O)c1ccc2nc(-c3ccco3)c(Cc3cccc(F)c3)n2c1	none (no result: MC4R barr agon, H9c2 TAG inh, MC4R antag cAMP, NTR1 ag)
CC(C)(C)NC(=O)CSc1nc2ccc(NC(=O)CSc3nnnn3Cc3ccccc3)cc2s1	aDG glyco up 5.7
Cc1cccc(OCC(=O)O/N=C(\N)c2ccc(Cl)cc2)c1	MC4R barr agon 11.6 (no result: H9c2 TAG inh)
COc1cccc(-c2cc(CNC(=O)[C@H]3O[C@@H](n4ccc(N)nc4=O)[C@H](O)[C@@H]3O)no2)c1	none (no result: MC4R barr agon, H9c2 TAG inh, MC4R antag cAMP, NTR1 ag)
CCOC(=O)c1cnc2ccc(OCC)cc2c1NCc1cccnc1	none (no result: H9c2 TAG inh)
Cc1cc(Cl)ccc1OCC(=O)N[C@@H](Cc1ccccc1)c1nc2ccccc2[nH]1	MC4R barr agon 12.6 (no result: H9c2 TAG inh)
CC1=C(C(=O)N2CCCCCC2)CC(CC(=O)NCc2cccc3ccccc23)C(=O)N1CCC1=CCCCC1 (centres undefined)	none (no result: MC4R barr agon, H9c2 TAG inh, MC4R antag cAMP, NTR1 ag)
CCN(CC(=O)Nc1ccccc1C(F)(F)F)C(=O)CCOc1ccc(C)cc1	none
CC(C)C[C@@H](CNCC(=O)[C@H](Cc1c[nH]c2ccccc12)NC(=O)c1[nH]cnc1C(=O)N[C@@H](C)CN)NC(=O)c1nc[nH]c1C(=O)N[C@@H](CC(=O)O)C(=O)O	TbMetRS inhib 10.9 (no result: NTR1 ag)
CN(C)C(=O)Nc1ccccc1CC[N+](=O)[O-]	none
CCOC(=O)C(C)Oc1cccc2c(=O)n(CC(=O)Nc3ccc4c(c3)OCCO4)ccc12 (centres undefined)	none
Clc1ccc(OCc2nn3c(-c4ccccc4)nnc3s2)c(Cl)c1	MC4R barr agon 8.9 (no result: H9c2 TAG inh)
COc1ccc2nc(C)cc(N/N=C/c3ccccc3)c2c1	H9c2 TAG inh 66.0
COC(=O)c1ccc(NC(=O)c2nc(S(=O)(=O)Cc3cccc(C)c3)ncc2Cl)cc1	none (no result: H9c2 TAG inh)
CCCCN(C)C(=O)CCCCn1c(=O)[nH]c2cc(OCC)c(OCC)cc2c1=O	H9c2 TAG inh 51.1
N#C/C(=C\c1cccc2ccccc12)c1nn(-c2ccccc2)c(N)c1C#N	none (no result: MC4R barr agon, H9c2 TAG inh, MC4R antag cAMP, aDG glyco up, TbMetRS inhib)
CCCCCCn1c(N2CCN(c3cccc(Cl)c3)CC2)nc2c1c(=O)[nH]c(=O)n2C	none
Cc1cccc(OCC(=O)NCC(=O)N/N=C/c2cc(Br)cc(Br)c2O)c1	NTR1 ag 52.3 (no result: H9c2 TAG inh)
COC(=O)c1sc2ncccc2c1OCc1ccc(Cl)cc1	MC4R barr agon 8.8 (no result: H9c2 TAG inh)
C=CCc1cccc2cc(C(=O)OCC(=O)c3ccccc3)c(=O)oc12	MC4R barr agon 9.5
COCCNc1nc(-c2ccccc2CO)c2sc(-c3ccccc3)cc2n1	H9c2 TAG inh 50.5 (no result: NTR1 ag)
CC(C)C[C@@H](CNCC(=O)[C@H](Cc1c[nH]c2ccccc12)NC(=O)c1[nH]cnc1C(=O)N[C@H](CN)CC(C)C)NC(=O)c1nc[nH]c1C(=O)N[C@@H](CC(=O)O)C(=O)O	TbMetRS inhib 6.8 (no result: NTR1 ag)
COc1cccc(-c2sc3cc(OC)c(OC)cc3c2-c2ccc(OCCN3CCCCC3)cc2)c1	MC4R barr agon 11.3, H9c2 TAG inh 91.9
O=[N+]([O-])c1ccc(Cl)c(CN2CCN(c3ncccn3)CC2)c1	none (no result: H9c2 TAG inh)
CCOc1ccc(N(CC(=O)Nc2ccccc2C)S(=O)(=O)c2c(C)noc2C)cc1	H9c2 TAG inh 70.5
COc1ccc(NC(=O)CCn2c(=S)[nH]c3ccccc3c2=O)cc1	MC4R barr agon 8.6 (no result: H9c2 TAG inh)
Cc1cccc(C)c1NC(=O)C(c1cc2ccccc2o1)N1CCC(c2ccccc2)CC1 (centres undefined)	none (no result: MC4R barr agon, H9c2 TAG inh, MC4R antag cAMP, NTR1 ag)
O=C(OCC12CC3CC(CC(C3)C1)C2)c1ccc(NCc2cc(O)ccc2O)cc1	MC4R barr agon 10.7 (no result: NTR1 ag)
O=C(Nc1cccc(-c2csc(Nc3ccccc3)n2)c1)c1cc([N+](=O)[O-])cc(C(F)(F)F)c1	none
O=C(OCCO)c1c(-c2ccccc2)oc2c1C(OCCO)CCC2 (centres undefined)	none (no result: MC4R barr agon, H9c2 TAG inh, MC4R antag cAMP, NTR1 ag)
CCN(CC)CCNc1nc(C(F)(F)F)nc2c1nnn2Cc1ccccc1	none (no result: H9c2 TAG inh)
COc1ccc(CN2C(=O)CSCC2(C)C(=O)NCc2ccccc2)cc1 (centres undefined)	none (no result: MC4R barr agon, H9c2 TAG inh, MC4R antag cAMP, NTR1 ag)
Cc1ccc(NC2=Nc3ccccc3N3C2=Nc2c(c(C)nn2-c2ccccc2)C3c2ccc(O)c(O)c2)cc1 (centres undefined)	H9c2 TAG inh 109.5 (no result: NTR1 ag)
CCOc1cc2[nH]c(=O)n(CCc3ccc(OC)c(OC)c3)c(=O)c2cc1OCC	H9c2 TAG inh 58.6
O=C(Nc1ccc2oc(-c3ccc4ccccc4c3)nc2c1)c1ccc2c(c1)OCCO2	MC4R barr agon 8.6 (no result: H9c2 TAG inh)
CCN(CC)CCNc1cc(C)nc2c1C(=O)C(=O)C=C2N1CCCCC1	H9c2 TAG inh 81.9
O=C1NC[C@@H](CCCCN2C[C@H](Cc3ccc(O)cc3)N(CCc3ccccc3)C(=O)C2=O)N(CCC2CCCCC2)C1=O	none (no result: MC4R barr agon, H9c2 TAG inh, MC4R antag cAMP, NTR1 ag)
CN1C/C(=C/c2ccccc2[N+](=O)[O-])C(=O)/C(=C\c2ccccc2[N+](=O)[O-])C1	H9c2 TAG inh 69.4 (no result: NTR1 ag)
CN1CCN(c2cc(=O)n(C3CCCCC3)c(=O)[nH]2)CC1	none
O=C(Cc1coc2ccc3ccccc3c12)NC1CCCc2ccccc21 (centres undefined)	MC4R barr agon 9.1 (no result: H9c2 TAG inh)
Cc1cccc(NC(=O)c2nc[nH]c2C(=O)NCCCNC(=O)c2[nH]cnc2C(=O)Nc2cccc(C)c2)c1	H9c2 TAG inh 84.1
Cc1ccc(S(=O)(=O)N2[C@@H](CO)CO[C@H]2CC(=O)c2cccc3ccccc23)cc1	none (no result: MC4R barr agon, H9c2 TAG inh, MC4R antag cAMP, NTR1 ag)
CCOc1cc(N2CCOCC2)c(OCC)cc1NC(=O)CSc1ccccc1C(=O)O	none
CC1=C([N+](=O)[O-])C(c2ccccc2)C2=C(N1)c1ccccc1C2=O (centres undefined)	H9c2 TAG inh 59.8
Cc1ccc(S(=O)(=O)Nc2ccccc2F)cc1C(=O)N1CCCC1	none
CN(Cc1cccc(C(F)(F)F)c1)C(=O)[C@H]1O[C@@H](n2ccc(N)nc2=O)[C@H](O)[C@@H]1O	none (no result: MC4R barr agon, H9c2 TAG inh, MC4R antag cAMP, NTR1 ag)
C=C(CN(C)C)C(=O)c1cc(C)ccc1C	MC4R antag cAMP 47.5 (no result: NTR1 ag)
COc1ccc(CC(N)c2csc(NC(=O)NCCc3ccccc3)n2)cc1 (centres undefined)	none (no result: NTR1 ag)
O=C(COC(=O)c1cccc(F)c1)NC(=O)NC1CCCC1	none
Cn1cccc1CC(=O)NNC(=O)Nc1ccc(Cl)cc1	none (no result: H9c2 TAG inh)
COC(=O)[C@H](Cc1ccccc1)NC(=O)N1CCN(c2ccccc2)CC1	none
